SUMO1 PPI mod – modulators of human SUMO1-mediated protein-protein interactions; P63165; SUMO1 binding to a labelled peptide, TR-FRET, 1 h; inhibition, % at 20 µM; actives 0.33% (n = 360,000); AID 602429; in the data active means inhibition above about 37%
HKDC1 inh – HKDC1 (human) hexokinase inhibition. Q2TB90. recombinant HKDC1, G6PDH/diaphorase resazurin coupled fluorescence. inhibition, % at 20 µM. actives 0.16% (n = 340,000). AID 493160;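 active means inhibition above about 35% when tested at 20 µM, limit read from the data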
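Test system: recombinant HKDC1 (HK5) hexokinase enzyme, produced in-house / Doses: 20 µM test compound, 1% DMSO / Timing: 90 min, room temperature / Detection: G6PDH/diaphorase-coupled fluorescence, 1 mM NADP, 100 µM resazurin, 525/613 nm / Control set: DMSO wells with and without enzyme mix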
LMPTP block – LMPTP (human) inhibition; P24666; recombinant LMPTP-A, OMFP fluorogenic substrate, fluorescence intensity; inhibition, % at 20 µM; actives 0.22% (n = 360,000);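 active means compounds that cut the enzyme signal by at least half of the control window in the single-dose screen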
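test system = LMPTP-A | amount = 0.625 nM LMPTP-A final | reagent = fluorogenic phosphatase substrate OMFP at 400 µM final | incubation = 50 min at room temperature | benchmarks = no-enzyme low control, uninhibited high control | medium = Bis-Tris pH 6.0, DTT, detergent | signal = fluorescence intensity of OMFP turnover product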
STEP inh – inhibitors of human striatal-enriched phosphatase STEP | actives 0.25% (n = 360,000) | recombinant STEP, OMFP fluorogenic substrate, fluorescence | inhibition, % at 20 µM | AID 588621;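 active means inhibition at 20 µM, scaled per plate between control wells, above about 37%, limit read from the data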
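medium = Bis-Tris buffer pH 6.0, 2.5 mM DTT, 0.005% Tween 20 | test system = STEP (striatal-enriched tyrosine phosphatase) enzyme, cell-free | measure = normalized % inhibition | compound dosing = 20 µM, 1% DMSO | also added = 25 µM OMFP | schedule = reaction 20 min, ambient temperature | measured by = fluorescence read at 480 nm ex / 540 nm em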
DNMT1 block – blocks human DNA methyltransferase DNMT1 | actives 0.83% (n = 360,000) | DNMT1 molecular beacon, Hinp1I cleavage, fluorescence | AID 588458 | inhibition (reported as % activation of signal), % at 10 µM | P26358; in the data active means inhibition above about 50%
Target sequence (P26358 504-1616 limits assumed): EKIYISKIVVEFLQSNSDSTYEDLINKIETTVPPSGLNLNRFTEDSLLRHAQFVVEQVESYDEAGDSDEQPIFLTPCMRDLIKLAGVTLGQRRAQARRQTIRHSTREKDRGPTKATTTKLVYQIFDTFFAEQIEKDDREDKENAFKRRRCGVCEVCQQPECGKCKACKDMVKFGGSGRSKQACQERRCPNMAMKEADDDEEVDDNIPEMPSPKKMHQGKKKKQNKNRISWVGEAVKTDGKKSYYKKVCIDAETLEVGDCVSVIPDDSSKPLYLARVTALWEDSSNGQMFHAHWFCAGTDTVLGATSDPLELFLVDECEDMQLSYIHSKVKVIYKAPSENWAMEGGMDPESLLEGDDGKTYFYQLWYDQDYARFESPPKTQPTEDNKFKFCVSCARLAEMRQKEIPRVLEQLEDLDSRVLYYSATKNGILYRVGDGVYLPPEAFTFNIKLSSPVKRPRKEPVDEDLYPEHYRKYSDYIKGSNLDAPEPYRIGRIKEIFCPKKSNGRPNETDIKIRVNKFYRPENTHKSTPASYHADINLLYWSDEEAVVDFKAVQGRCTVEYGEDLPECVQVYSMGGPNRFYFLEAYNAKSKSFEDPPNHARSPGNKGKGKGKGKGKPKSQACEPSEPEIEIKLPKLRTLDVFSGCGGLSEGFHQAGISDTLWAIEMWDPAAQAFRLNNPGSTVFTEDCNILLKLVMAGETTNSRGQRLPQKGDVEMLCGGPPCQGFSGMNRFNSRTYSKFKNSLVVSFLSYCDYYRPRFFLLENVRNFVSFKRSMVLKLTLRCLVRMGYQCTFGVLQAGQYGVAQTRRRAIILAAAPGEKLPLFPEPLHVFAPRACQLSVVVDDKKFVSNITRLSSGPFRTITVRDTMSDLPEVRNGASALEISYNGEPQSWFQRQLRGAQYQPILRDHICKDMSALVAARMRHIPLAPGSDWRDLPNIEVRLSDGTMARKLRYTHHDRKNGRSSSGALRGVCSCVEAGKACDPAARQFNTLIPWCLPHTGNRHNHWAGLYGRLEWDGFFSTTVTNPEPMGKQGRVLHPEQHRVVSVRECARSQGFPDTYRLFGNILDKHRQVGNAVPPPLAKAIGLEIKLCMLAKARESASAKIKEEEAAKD
Scp-1 inhibitor – blocks human Scp-1 phosphatase activity; Q9GZU7; actives 0.88% (n = 340,000); inhibition, % at 20 µM; Recombinant Scp1, phosphopeptide, malachite green phosphate absorbance;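 active means inhibition above about 50% at 20 µM, limit read from the data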
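Material: truncated SCP-1 phosphatase (76-261aa) / Buffer or medium: 50 mM Tris acetate pH 5.5, 0.005% Tween-20, 10 mM MgCl2 / Compound dosing: one concentration, 20 µM, with 1.0% DMSO / Incubation: 45 min room-temperature reaction, 5 min colour, 30 min stabiliser / Detection: colorimetric free-phosphate detection, absorbance 630 nm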
Scp-1 conf – Scp-1 (human) inhibition, single-dose confirmed; recombinant SCP-1 catalytic domain, phosphate release, malachite green absorbance; shares compounds with Scp-1 inhibitor; actives 61% (n = 2,500); inhibition, % at 20 µM
MG interference – interferes with malachite green readout, flagging false Scp-1 hits | shares compounds with Scp-1 inhibitor | Colorimetric interference counterscreen, malachite green absorbance 630 nm | apparent inhibition (interference), % at 20 µM | 2,500 tested, under 10 active;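 further: compounds added after enzyme reaction finished so only phosphate colour detection is probed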
Scp1 DSF – validation of human Scp-1 inhibitors by thermal shift binding; Recombinant SCP1, Sypro Orange thermal shift Tm; actives 25% (n = 1,500); shares compounds with Scp-1 inhibitor; thermal shift relative to vanadate control, % at 40 µM;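 active means substances whose mean melting-temperature shift, as a percentage of the reference inhibitor's shift, reaches about 5.3%, limit read from the data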
A number is an active result. Compounds with a hit are over-represented: about 1.8% of the library has one in this group of screens.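 How the source made its calls, unless noted: active means inhibition of at least 30% at 20 µM; inactive means the rest.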

How did C[N+]1(CCOc2ccc([N+](=O)[O-])cc2)CCOCC1 do in these assays?
SUMO1 PPI mod: inactive; HKDC1 inh: inactive; LMPTP block: inactive; STEP inh: inactive; DNMT1 block: inactive; Scp-1 inhibitor: 106; Scp-1 conf: 85; MG interference: inactive; Scp1 DSF: inactive

Results for CCOC(=O)N1CCN(C(=O)C2CCN(C(=O)c3ccc(C(C)(C)C)cc3)CC2)CC1 ?
SUMO1 PPI mod: inactive; HKDC1 inh: inactive; LMPTP block: inactive; STEP inh: inactive; DNMT1 block: inactive; Scp-1 inhibitor: inactive

Results for Cc1nc2c(OCCC3CCCCC3)cccn2c1N(C)C(=O)CCC1CCCC1 ?
SUMO1 PPI mod: inactive; LMPTP block: inactive; STEP inh: inactive; DNMT1 block: inactive

Results for CCc1cc(-c2nnn(-c3cc(C(C)C)ccc3C)c2CC)ccc1-c1cn(CCc2c[nH]c3ccccc23)nn1 ?
SUMO1 PPI mod: inactive; LMPTP block: inactive; STEP inh: inactive; DNMT1 block: inactive

Results for COc1ccc(N2CCN(C(=O)CN(C)S(=O)(=O)c3cnc[nH]3)CC2)cc1 ?
SUMO1 PPI mod: inactive; HKDC1 inh: inactive; LMPTP block: inactive; STEP inh: inactive; DNMT1 block: inactive; Scp-1 inhibitor: 54; Scp-1 conf: inactive; MG interference: inactive

Results for C[C@H](CO)N1C[C@H](C)[C@@H](CN(C)C(=O)Nc2ccc(C(F)(F)F)cc2)Oc2ccc(NS(=O)(=O)c3cn(C)cn3)cc2C1=O ?
SUMO1 PPI mod: inactive; HKDC1 inh: inactive; LMPTP block: inactive; STEP inh: inactive; DNMT1 block: inactive; Scp-1 inhibitor: 73; Scp-1 conf: inactive; MG interference: inactive

Results for C=CCn1c(CNC(=O)c2ccccc2F)nnc1SCC(=O)N1CCOCC1 ?
SUMO1 PPI mod: inactive; HKDC1 inh: inactive; LMPTP block: inactive; STEP inh: inactive; DNMT1 block: inactive; Scp-1 inhibitor: inactive

What do the screens show for `Cn1cnc(C(=O)N2CCN(c3ccccc3)CC2)c1C(=O)N1CCN(c2ccccc2)CC1`?
SUMO1 PPI mod: inactive; HKDC1 inh: inactive; LMPTP block: inactive; STEP inh: inactive; DNMT1 block: inactive; Scp-1 inhibitor: 96; Scp-1 conf: 84; MG interference: inactive; Scp1 DSF: inactive

Results for COc1ccc(CCNC(=O)c2ccc(Br)o2)cc1Br ?
SUMO1 PPI mod: inactive; LMPTP block: inactive

What do the screens show for `CC(=O)Nc1ccc(C(=O)COC(=O)CCc2ccccc2)c(F)c1`?
SUMO1 PPI mod: inactive; HKDC1 inh: inactive; LMPTP block: inactive; STEP inh: inactive; DNMT1 block: inactive; Scp-1 inhibitor: inactive

How did CN(C)c1ccc(/C=N/NC(=O)c2cc(=O)[nH]c3ccccc23)cc1 do in these assays?
SUMO1 PPI mod: inactive; HKDC1 inh: inactive; LMPTP block: inactive; STEP inh: inactive; DNMT1 block: inactive; Scp-1 inhibitor: inactive

How did CN(Cc1ccccc1)C(=O)c1ncn(C)c1C(=O)N(C)Cc1ccccc1 do in these assays?
SUMO1 PPI mod: inactive; HKDC1 inh: inactive; LMPTP block: inactive; STEP inh: inactive; DNMT1 block: inactive; Scp-1 inhibitor: 93; Scp-1 conf: 85; MG interference: inactive; Scp1 DSF: inactive

Results for COc1ccc(S(=O)(=O)N2CCN(C(=O)c3ccc([N+](=O)[O-])o3)CC2)cc1 ?
SUMO1 PPI mod: inactive; HKDC1 inh: inactive; LMPTP block: inactive; STEP inh: inactive; DNMT1 block: inactive; Scp-1 inhibitor: 50.9; Scp-1 conf: 42.1; MG interference: inactive; Scp1 DSF: inactive

Results for COc1ccc(/C=C/C(=O)NCC(=O)N=Nc2c(O)[nH]c3ccc([N+](=O)[O-])cc23)cc1 ?
SUMO1 PPI mod: inactive; HKDC1 inh: inactive; LMPTP block: inactive; STEP inh: inactive; DNMT1 block: inactive; Scp-1 inhibitor: 67.9; Scp-1 conf: inactive; MG interference: inactive

How did Cc1ccc([N+](=O)[O-])cc1-c1ccc(/C=N/NC(=O)c2cc3c(ccc4ccccc43)o2)o1 do in these assays?
SUMO1 PPI mod: inactive; HKDC1 inh: inactive; LMPTP block: inactive; STEP inh: inactive; DNMT1 block: inactive; Scp-1 inhibitor: inactive

Results for CC1=CC(C)[C@@H]2COC(c3ccc(O)cc3)[C@H]1C2C (some centres undefined) ?
SUMO1 PPI mod: inactive; HKDC1 inh: inactive; LMPTP block: inactive; STEP inh: inactive; DNMT1 block: inactive; Scp-1 inhibitor: inactive

How did O=C(CC1OC(=O)c2ccccc21)NNC(=O)c1ccc(F)cc1 (centres undefined) do in these assays?
SUMO1 PPI mod: inactive; HKDC1 inh: inactive; LMPTP block: inactive; STEP inh: inactive; DNMT1 block: inactive; Scp-1 inhibitor: inactive; Scp-1 conf: inactive; MG interference: inactive

How did O=C(N/N=C/c1ccc([N+](=O)[O-])cc1)c1cccs1 do in these assays?
SUMO1 PPI mod: inactive; HKDC1 inh: inactive; LMPTP block: inactive; STEP inh: inactive; DNMT1 block: inactive; Scp-1 inhibitor: 60; Scp-1 conf: 53; MG interference: inactive; Scp1 DSF: inactive

What do the screens show for `COc1ccc(S(=O)(=O)NC(=O)C2(C)CCN2C(=O)C2(c3ccccc3)CCCC2)cc1` (centres undefined)?
SUMO1 PPI mod: inactive; LMPTP block: inactive; STEP inh: inactive; DNMT1 block: inactive

What do the screens show for `COc1ccc(/C=N/Nc2ncc(Br)cn2)c(OC)c1`?
SUMO1 PPI mod: inactive; HKDC1 inh: inactive; LMPTP block: inactive; STEP inh: inactive; DNMT1 block: inactive; Scp-1 inhibitor: 57; Scp-1 conf: 38; MG interference: inactive; Scp1 DSF: inactive

How did N#Cc1ccccc1N1CCN(C(=O)c2ccc(NC(=O)c3ccc(Br)o3)cc2)CC1 do in these assays?
SUMO1 PPI mod: inactive; HKDC1 inh: inactive; LMPTP block: inactive; STEP inh: inactive; DNMT1 block: inactive; Scp-1 inhibitor: 60.4; Scp-1 conf: 73.0; MG interference: inactive; Scp1 DSF: inactive

How did Cn1cc(-c2csc(C(O)c3ccc(F)cc3)n2)cn1 (centres undefined) do in these assays?
SUMO1 PPI mod: inactive; LMPTP block: inactive; STEP inh: inactive; DNMT1 block: inactive
